Measured values published in paper PMC7415440 (Drug Design, Development and Therapy, 2020).

Columns and labels:
[1] = SAD study safety and tolerability assessment; format: in vivo, human; settings: for Number of Subjects with AEs (%) / Number of Subjects with Drug Related AEs (% total): 6 subjects
Summary of the method: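 Randomised, double-blind, placebo-controlled trial in healthy Korean males (active:placebo 6:2 per group), single iv infusion in normal saline over 0.5 h at 35–600 mg. Dose escalation was decided by the DSMB. Subjects were in-house days 1–2, revisited day 3, and had follow-up 7 days post-dose. Monitoring covered vital signs, 12-lead ECG, haematology, chemistry, urinalysis, physical exams and AEs, with relationship to drug assigned.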

[2] = MAD study safety and tolerability assessment; format: in vivo, human; settings: for Number of Subjects with AEs (%) / Number of Subjects with Drug Related AEs (% total): 6 subjects
Summary of the method: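 Double-blind, placebo-controlled trial in healthy Korean males (active:placebo 6:2 per group), infused iv in normal saline over 1 h every 12 h, seven doses over 3.5 days, at 150, 300 or 450 mg. Subjects were in-house days 1–5, with follow-up 8 days after the last dose. Monitoring covered vital signs, 12-lead ECG, clinical labs, physical exams and AEs, with intensity and relationship to drug recorded.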

[3] = Major metabolites in samples of the highest dose groups; format: in vivo, human; settings: 600 mg in SAD and 450 mg in MAD
[4] = system: tMCAO stroke model; settings: tMCAO stroke model using monkeys; cited from earlier work
[5] = single iv dose, n=40, number of subjects [cases]
[6] = multiple iv doses, n=24, number of subjects [cases]

CCOc1cc(CN2CCOCC2)cc2[nH]c(=O)c3c(c12)NCCC3.Cl.Cl.O.O [JPI-289]
1 [1]: Bilirubin total increased, Drug-Related [1, 5] | Bilirubin total increased, Total [1, 5] | Diarrhea, Not Related [1, 5] | Diarrhea, Total [1, 5] | Heart rate increased, Not Related [1, 5] | Heart rate increased, Total [1, 5] | Abdominal discomfort, Not Related [2, 6] | Abdominal discomfort, Total [2, 6] | Bilirubin total increased, Drug-Related [2, 6] | Bilirubin total increased, Total [2, 6] | Diarrhea, Not Related [2, 6] | Diarrhea, Total [2, 6] | Fever, Drug-Related [2, 6] | Fever, Total [2, 6] | Sinus tachycardia, Drug-Related [2, 6] | Sinus tachycardia, Total [2, 6] | Stomatitis, Drug-Related [2, 6] | Stomatitis, Total [2, 6]
1 (16.7): Number of Subjects with Drug Related AEs (% total) ([1]; single iv dose 35 mg) | Number of Subjects with AEs (%) ([2]; multiple iv doses 300 mg) | Number of Subjects with Drug Related AEs (% total) ([2]; multiple iv doses 300 mg)
3 (50.0): Number of Subjects with AEs (%) ([1]; single iv dose 35 mg) | Number of Subjects with AEs (%) ([1]; single iv dose 600 mg) | Number of Subjects with Drug Related AEs (% total) ([1]; single iv dose 600 mg)
0 (0.0): Number of Subjects with AEs (%) ([1]; single iv dose 75 mg) | Number of Subjects with Drug Related AEs (% total) ([1]; single iv dose 75 mg) | Number of Subjects with AEs (%) ([1]; single iv dose 150 mg) | Number of Subjects with Drug Related AEs (% total) ([1]; single iv dose 150 mg) | Number of Subjects with AEs (%) ([1]; single iv dose 300 mg) | Number of Subjects with Drug Related AEs (% total) ([1]; single iv dose 300 mg) | Number of Subjects with AEs (%) ([2]; multiple iv doses 150 mg) | Number of Subjects with Drug Related AEs (% total) ([2]; multiple iv doses 150 mg)
No clinically significant abnormalities: abnormalities in laboratory tests, physical examinations, vital signs, or electrocardiograms ([1]; SAD and MAD)
12: total number of AEs ([2]; MAD, in seven subjects)
No serious AEs occurred: serious AEs ([1]; entire course of the study (SAD and MAD))
53%: decrease in infarction volume [4]
mild in intensity: intensity of AEs ([1]; SAD) | intensity of AEs ([2]; MAD)
600 mg: maximum tolerated dose ([1]; SAD, decided by DSMB, dizziness as dose-limiting toxicity)
3 [4]: Dizziness, Drug-Related [1, 5] | Dizziness, Total [1, 5]
Twenty-two: number of metabolites detected [3]
4 (66.7): Number of Subjects with Drug Related AEs (% total) ([2]; multiple iv doses 450 mg)
2 [2]: Dizziness, Drug-Related [2, 6] | Dizziness, Total [2, 6] | Headache, Drug-Related [2, 6] | Headache, Total [2, 6] | Urticaria, Drug-Related [2, 6] | Urticaria, Total [2, 6]
all mild in intensity: intensity of AEs ([1]; SAD and MAD studies together)
well tolerated: tolerability ([1]; SAD, dose range 35–600 mg) | tolerability ([2]; MAD, dose range 150–450 mg)
0 [0]: Abdominal discomfort, Drug-Related [1, 5] | Abdominal discomfort, Not Related [1, 5] | Abdominal discomfort, Total [1, 5] | Bilirubin total increased, Not Related [1, 5] | Diarrhea, Drug-Related [1, 5] | Dizziness, Not Related [1, 5] | Fever, Drug-Related [1, 5] | Fever, Not Related [1, 5] | Fever, Total [1, 5] | Headache, Drug-Related [1, 5] | Headache, Not Related [1, 5] | Headache, Total [1, 5] | Heart rate increased, Drug-Related [1, 5] | Sinus tachycardia, Drug-Related [1, 5] | Sinus tachycardia, Not Related [1, 5] | Sinus tachycardia, Total [1, 5] | Stomatitis, Drug-Related [1, 5] | Stomatitis, Not Related [1, 5] | Stomatitis, Total [1, 5] | Urticaria, Drug-Related [1, 5] | Urticaria, Not Related [1, 5] | Urticaria, Total [1, 5] | Abdominal discomfort, Drug-Related [2, 6] | Bilirubin total increased, Not Related [2, 6] | Diarrhea, Drug-Related [2, 6] | Dizziness, Not Related [2, 6] | Fever, Not Related [2, 6] | Headache, Not Related [2, 6] | Heart rate increased, Drug-Related [2, 6] | Heart rate increased, Not Related [2, 6] | Heart rate increased, Total [2, 6] | Sinus tachycardia, Not Related [2, 6] | Stomatitis, Not Related [2, 6] | Urticaria, Not Related [2, 6]
5 (83.3): Number of Subjects with AEs (%) ([2]; multiple iv doses 450 mg)
